KLK5 inh – blocks human kallikrein 5 protease activity | Q9Y337 | recombinant hK5, fluorogenic AMC substrate cleavage | inhibition, % at 5 µM | 210,000 tested, 0.59% active;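 active = inhibition of 40% or more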;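 also: 0% = enzyme controls without compound and 100% = no-enzyme blanks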
Target sequence (Q9Y337 67-293 limits assumed): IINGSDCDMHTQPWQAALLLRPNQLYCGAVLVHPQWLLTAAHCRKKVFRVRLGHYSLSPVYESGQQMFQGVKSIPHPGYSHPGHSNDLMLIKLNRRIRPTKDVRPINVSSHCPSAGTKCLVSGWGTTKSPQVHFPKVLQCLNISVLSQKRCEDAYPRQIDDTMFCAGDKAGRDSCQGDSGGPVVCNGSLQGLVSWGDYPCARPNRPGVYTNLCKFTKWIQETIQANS
FXIIa inh 1536 – factor XIIa (human) inhibition; purified FXIIa, Boc-QGR-AMC fluorogenic substrate, 2 h; inhibition, % at 5 µM; 220,000 tested, 0.3% active; in the data active = inhibition above about 40%;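 also: 0% = enzyme with no compound and 100% = blank without enzyme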
FXIa inh 1536 – blocks human coagulation factor XIa protease activity | P03951 | purified FXIa, Boc-Glu-Ala-Arg-AMC fluorogenic substrate | inhibition, % at 5 µM | 220,000 tested, 0.14% active | AID 798;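 active = inhibition of at least 40%; inactive = inhibition below 40%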;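 also: fluorescence of freed AMC excited at 355 nm; 0% = enzyme without compound and 100% = no enzyme blank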
Furin inhibitor – inhibitors of human furin | P09958 | purified furin, fluorogenic substrate cleavage | inhibition, % at 20 µM or 30 µM | 220,000 tested, 0.061% active; in the data active = inhibition above about 25%
Thrombin inh – inhibitors of human thrombin | P00734 | alpha-thrombin, Boc-VPR-AMC fluorogenic substrate cleavage | inhibition, % at 5 µM | 220,000 tested, 0.26% active | AID 1046;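 active = inhibition at or above 40%; inactive = inhibition below 40%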;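 also: 0% = enzyme with no compound and 100% = wells without enzyme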
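Material: human alpha-thrombin protein. Incubation: reaction at ambient temperature. Technique: fluorescence of released AMC, ex 355 nm, em 460 nm. Control set: no-compound enzyme wells and no-enzyme blanks. Also added: Boc-VPR-AMC substrate, 15 µM final. Buffer or medium: pH 7.5 Tris (50 mM) with NaCl 150 mM, Tween 20 0.05%.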
* hit, by the source's call. Only some compounds are listed: those with a hit (about 1.1% of all), similar ones and a draw of the others.

SMILES	KLK5 inh	FXIIa inh 1536	FXIa inh 1536	Furin inhibitor	Thrombin inh
CNC(=S)N/N=C/C1=CCC2CC1C2(C)C (stereo not given)	-4.7	12.7	4.5	-36.5	1.9
COc1cc(S(=O)(=O)N2CCN(C(=O)c3ccccc3F)CC2)c(OC)cc1NC(C)=O	46.7*	15.5	16.0	-21.8	10.4
CNc1ccccc1NC(=O)CCn1c(=S)oc2ccccc21	0.2	6.8	-0.9	-18.9	0.3
COc1cc(C(=O)N2CCC(O)(c3ccccc3)CC2)cc(OC)c1OC	50.7*	-5.5	2.3	-19.1	11.6
Cn1c(N/N=C/c2cccs2)cc(=O)n(C)c1=O	-9.9	-3.6	-0.4	4.2	65.3*
O=C(CN1CCN(Cc2ccccc2F)C1=O)NC1CCCC1	1.4	8.3	-5.3	-22.0	1.6
CCN1CCS/C1=C\C=C\C1=[N+](CC)CCS1	19.2	18.2	5.7	43.0*	4.9
O=C(O)CNC(=O)CC12CC3CC(CC(C3)C1)C2	0.8	17.2	-7.9	-14.4	0.9
COc1ccc(Cn2nnnc2C(c2ccccc2Cl)N2CCC(C(N)=O)CC2)cc1 (stereo not given)	-11.2	3.5	-4.2	2.4	-1.4
C=C(C)CC1N(c2cccc(OC)c2)C(=O)C2C(C(=O)O)C3C=CC21O3 (stereo not given)	45.2*	-3.9	-7.5	-10.1	-3.9
CCOC(=O)C1(C)NC(c2ccco2)C2C(=O)N(C)C(=O)C21 (stereo not given)	2.5	6.2	0.6	-24.8	-8.7
CCn1c(-c2c(Cl)c(C)nn2C)n[nH]c1=S	55.5*	16.9	-0.3	-23.7	15.9
Cc1ccc(C(=O)NCCN2CCNC2=O)cc1	43.9*	47.0*	23.8	-5.7	19.0
COc1ccc(CCNc2c(N)n(Cc3ccccc3)c(=O)[nH]c2=O)cc1OC	-0.9	10.4	2.5	-26.5	-4.7
CC(CCc1ccccc1)NC(=O)Cc1ccccc1 (stereo not given)	-4.8	3.9	-6.7	-20.2	-9.7
CCOC(=O)N1CCN(C(=O)C2CCC(CNS(=O)(=O)c3ccccc3)CC2)CC1 (stereo not given)	-4.4	3.8	-3.4	-15.7	5.2
CC(=O)N1CCN(C(=S)NC(=O)c2ccc(S(=O)(=O)N3CCOCC3)cc2)CC1	-14.0	11.3	7.8	-17.9	-1.0
Cc1cc(C(F)(F)F)c(C#N)c(SCC(=O)NC(C)(C)C)n1	41.8*	35.9	15.7	-12.0	7.7
CCOC(=O)CN1CC23C=CC(O2)C(C(=O)Nc2ccc(OCC)cc2)C3C1=O (stereo not given)	43.1*	14.6	7.5	-21.0	3.5
CC1=CCC[C@@H]2[C@@](C)(CC/C(C)=C/C(=O)O)[C@H](C)CC[C@@]12C	-10.4	11.9	1.0	-9.4	-6.1
COCc1cc(=O)[nH]c(SCCS(=O)(=O)c2ccc(Cl)cc2Cl)n1	4.8	14.1	6.6	-22.4	1.5
COc1ccc2[nH]c3c(NCCCN4CCCC4=O)ncnc3c2c1	54.2*	-4.8	0.8	-11.2	0.2
CCOc1cc(NC(=S)NCCCN2CCOCC2)c(OCC)cc1NC(=O)c1ccc(C)cc1	40.8*	52.1*	27.2	2.2	14.4
COc1ccc(S(=O)(=O)NCCOc2cccc3cccnc23)cc1OC	11.1	30.4	42.1*	-6.5	11.4
Cc1nc2c3ccccc3nc(NNC(=O)CCC(=O)NC(C)C)n2n1	-14.7	8.3	6.7	-17.8	0.0
SMILES	KLK5 inh	FXIIa inh 1536	FXIa inh 1536	Furin inhibitor	Thrombin inh
COc1ccc(CN2CCN(C(=O)C3CCC(CNS(=O)(=O)c4ccccc4)CC3)CC2)c(OC)c1OC (stereo not given)	20.6	101.3*	27.5	-20.8	26.4
CC1(C)CC(=O)C2=C(C1)N(Cc1ccccc1)C(=O)C2(NC(=O)C(C)(C)C)C(F)(F)F (stereo not given)	53.4*	14.5	14.6	-16.4	18.8
CC1CN(c2nc3ccccn3c(=O)c2/C=C(\C#N)S(=O)(=O)c2ccccc2)CC(C)O1 (stereo not given)	1.4	18.5	2.3	31.1*	3.3
O=C1/C(=C/C=C/c2ccco2)SC(=S)N1NS(=O)(=O)c1ccccc1	14.4	22.7	10.7	3.2	21.9
O=C(c1ccco1)N(Cc1ccc2c(c1)OCO2)Cc1cc2cc3c(cc2[nH]c1=O)OCO3	1.6	10.8	0.1	-12.7	1.9
CC(C)Nc1nc(C#N)nc(NC(C)C)n1	97.2*	6.2	1.6	-32.3	102.3*
Cc1cccc(/C=C2/S/C(=N/N=C3\CC4CCC3(C)C4(C)C)NC2=O)c1 (stereo not given)	1.2	22.9	7.4	31.1*	4.2
CCCCN1Cc2c(nc3cc(-c4ccco4)[nH]n3c2=O)C1=O	-3.2	0.5	-1.2	-12.7	-4.8
Nc1nnc(SCC(=O)c2ccc3ccccc3c2)s1	-5.2	-5.7	-0.6	-12.0	-2.9
CCCCOc1ccc(-c2ncc(Cl)cn2)cc1	18.1	18.8	7.2	27.5*	3.1
O=C1CC(O)(C(F)F)Oc2ccc3ccccc3c21 (stereo not given)	-1.4	15.7	-5.3	-28.9	3.3
Cc1cc(NC(=O)COC(=O)[C@@H](NS(=O)(=O)c2ccc(Br)cc2)C(C)C)no1	4.3	14.3	3.0	-26.6	3.8
Cc1nnc(NC(=O)CSc2ncc(-c3ccccc3)[nH]2)s1	-1.9	2.6	-4.4	-10.2	-6.8
CCOC(=O)C(C(=O)NCC1CCCO1)C1CCCCC1 (stereo not given)	-5.9	11.3	3.3	28.0*	-1.4
CCc1nnc(NC(=O)CSc2ncc(-c3ccccc3)[nH]2)s1	62.9*	-1.1	10.2	-4.1	12.1
CCCCNC(=O)Nc1ccc(C2SCCS2)cc1	60.3*	11.0	6.1	-7.2	20.3
Cc1ccccc1Nc1nc(N)nc(CSc2nc3ccccc3c(=O)n2C)n1	2.5	12.5	1.0	-29.3	-0.4
COc1ccc(COC(=O)NNC(=O)c2ccccc2Cl)cc1	-7.5	7.5	-2.0	-17.3	-4.3
COC(=O)C(C(=O)NCC1CCCO1)C1CCCCCC1 (stereo not given)	-6.1	14.6	1.4	-5.6	0.8
NS(=O)(=O)c1cnccc1Nc1ccc(Cl)c(Cl)c1	-14.3	3.6	-1.5	-19.5	-5.9
Cc1nc2c3ccccc3nc(NNC(=O)CCC(=O)NC3CCCC3)n2n1	50.0*	9.4	-3.4	-19.8	5.2
Cc1cc(F)ccc1S(=O)(=O)Nc1ccccc1C(=O)Nc1ncn[nH]1	1.0	-2.4	0.0	-4.0	2.7
CC(C)(C)c1ccc(Cn2nnc3c(=O)[nH]c(C4CCN(C(=O)Cc5cccs5)CC4)nc32)cc1	117.9*	14.9	16.4	2.3	8.7
OC1(c2ccc(F)cc2)CCN(Cc2nnnn2Cc2cccs2)CC1	36.1	11.2	1.8	-24.4	60.5*
COc1cc(Cl)c(C)cc1NC(=O)CSC	3.2	42.8*	12.0	-15.8	-1.6
CC(Nc1nc2ncn(Cc3ccccc3)c2c(=O)[nH]1)C(=O)O (stereo not given)	16.8	23.8	11.2	-0.6	62.0*
O=c1c2ccccc2nc2n1CCCCC2	-22.1	17.1	2.6	-3.2	3.2
O=C1c2ccccc2C(O)(c2ccccc2)N1c1ccncc1 (stereo not given)	-1.0	10.3	-0.5	-24.2	-0.9
NC(=O)c1c(NC(=O)C2CCCO2)sc2c1CCCCC2 (stereo not given)	-11.4	6.5	7.8	-22.5	-5.5

Bioassay records (PubChem BioAssay)
